# Assay outcomes deposited in PubChem BioAssay by The Scripps Research Institute Molecular Screening Center.
# An excerpt weighted towards active compounds, which were near 4.7% of everything screened.
# AHR act: activates the human aryl hydrocarbon receptor. P35869. AHR-responsive luciferase reporter cells, luminescence. activation, % at 5 µM. 320,000 compounds, 2.5% hits; in the data active = activation above about 47%
# FXN GAA850 act: activators of GAA850 frataxin (FXN) promoter | HEK293 lucGAA850 FXN promoter luciferase reporter, 24 h; percent of 10 µM SAHA response | activation, % at 6 µM | AID 540364 | 360,000 compounds, 0.56% hits;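 active = activation above the average of all compounds screened plus 3 SD, cutoff fixed separately per campaign, cut at about 7.5% in these data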
# MC4R ag barr: human MC4R agonism via beta-arrestin; P32245; U2OS MC4R beta-arrestin complementation, luminescence; percent of melanotan II response, DMSO zero; activation, % at 8.9 µM; 360,000 compounds, 0.98% hits; AID 540308;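 active = activation above a per-plate cutoff, the mean activation of sample wells on that plate plus 3 SD, cut at about 8% in these data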
# Target sequence (P32245 whole entry, looked up): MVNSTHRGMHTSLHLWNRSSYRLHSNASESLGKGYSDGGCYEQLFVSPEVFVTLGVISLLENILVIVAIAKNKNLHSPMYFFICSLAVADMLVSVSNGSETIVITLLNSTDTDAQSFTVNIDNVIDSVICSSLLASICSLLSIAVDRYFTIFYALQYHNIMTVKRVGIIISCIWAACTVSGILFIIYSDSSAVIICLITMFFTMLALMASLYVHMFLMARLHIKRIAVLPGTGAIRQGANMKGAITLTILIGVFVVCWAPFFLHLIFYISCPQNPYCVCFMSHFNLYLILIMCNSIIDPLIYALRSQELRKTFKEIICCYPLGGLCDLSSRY
# MC4R antag cAMP: antagonists of human melanocortin 4 receptor (MC4R) | inhibition, % at 6.5 µM | MC4R-expressing cells, MTII-stimulated cAMP, LANCE TR-FRET | 360,000 compounds, 0.48% hits | P32245;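 active = inhibition above its plate's cutoff, the mean of tested wells on that plate plus 3 SD, cut at about 29% in these data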
#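 Material: U2OS-MC4R stable cell line | Reagent: Melanotan II challenge after compound preincubation | Doses: One concentration, 6.5 µM nominal | Incubation: 30-min compound preincubation, 1-h Melanotan II challenge, 1-h detection, room temperature | Signal: TR-FRET cAMP assay | Replicates: One well per compound, no replicates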
# m5-HT2A agonist: agonists of mouse serotonin 5-HT2A receptor (HTR2A); 360,000 compounds, 0.66% hits; AID 624169; CHO-K1 mHTR2A beta-arrestin complementation, luminescence; percent of 30 µM serotonin response; activation, % at 7.6 µM;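 active = activation above a run cutoff, the mean activation of all tested compounds plus 3 SD, cut at about 14% in these data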
# AHR act cf: human AHR activation, confirmation. shares compounds with AHR act. human cells, AHR-responsive luciferase reporter, luminescence. activation, % at 9 µM. 2,300 compounds, 87% hits; in the data active = activation above about 49%;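 also: HepG2 hepatoma cells carrying a DRE-driven firefly luciferase reporter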
# PXR counter: counter-screen for AHR activators: human PXR activators; activation, % at 11.6 µM; shares compounds with AHR act; 2,300 compounds, 88% hits; cell-based PXR reporter, luciferase luminescence; in the data active = activation above about 11%;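 also: human hepatoma DPX-2 cells expressing full-length human PXR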
# Hits are given with their value; – = inactive; · = no result given.
SMILES,AHR act,FXN GAA850 act,MC4R ag barr,MC4R antag cAMP,m5-HT2A agonist,AHR act cf,PXR counter
Cn1cc(-c2ccc(Cl)cc2)cc(C#N)c1=O,–,–,–,–,–,·,·
CC(Sc1nnc(C2CC2)n1-c1ccccc1)C(=O)N1CCCC1 (stereo not given),·,–,–,–,–,·,·
CSc1nc2[nH]c3c(c2c2nnnn12)CCCC3,116,–,–,–,–,107,44
Nc1ccccc1C(=O)NNc1c2ccccc2nc2ccccc12,96,–,–,–,–,105,64
Cc1ccc(OCCn2c(=S)[nH]c3ccccc32)c(C(C)C)c1,–,–,–,–,–,·,·
COC(=O)c1c(-c2cccnc2)csc1NC(=O)c1ccc2c(c1)OCO2,114,–,–,–,–,–,–
CC1CC(C)(C)NC(=S)N1CCC(=O)NCCc1ccc(Cl)cc1 (stereo not given),–,–,–,–,–,·,·
Cc1nn(CC(=O)N(C)C2(C#N)CCCCC2)c(C)c1[N+](=O)[O-],–,–,–,–,–,·,·
CC(C)(C)OC(=O)C[C@H]1C/C=C\C[C@H](CC(=O)NCCO)C(=O)N[C@@H](Cc2ccccc2)COC1=O,–,–,–,–,–,·,·
Clc1cccc2c1Sc1ccccc1CC2N1CCNCC1 (stereo not given),–,–,–,–,–,·,·
Cc1cc(NC(=O)CSc2nc3c([nH]c4ccccc43)c(=O)n2-c2cccc(C(F)(F)F)c2)no1,·,–,–,–,–,·,·
C[C@H]1CN([C@@H](C)CO)C(=O)Cc2cc(NC(=O)Cc3ccccc3)ccc2O[C@H]1CN(C)C(=O)Nc1cccc2ccccc12,–,–,–,–,–,·,·
c1ccc2oc(-c3[nH]ncc3CN3CCSCC3)cc2c1,–,–,–,–,–,·,·
Cc1ccccc1N=Cc1cccc(O)c1O,–,–,–,–,–,·,·
CCC(C)c1ccc(N(C(=O)c2ccco2)C(C(=O)NC2CCCC2)c2cccnc2)cc1 (stereo not given),–,–,–,–,–,·,·
N#C/C(=C\c1ccc(-c2cccc([N+](=O)[O-])c2)o1)c1nnc(N2CCOCC2)n1-c1ccccc1,–,·,·,·,·,·,·
CN=C(Nc1ccc(Cl)cc1)c1cccc(C(F)(F)F)c1,84,–,–,–,–,89,56
Oc1ccccc1-c1cc(-c2ccccc2)no1,–,–,–,–,–,·,·
CCOc1ccccc1NC(=O)c1ccc2nccnc2c1,83,–,–,–,–,109,·
COc1cc(/C=N/Nc2nc3ccccc3[nH]2)cc(OC)c1O,81,–,–,–,–,–,–
O=C(Nc1cccc(Cl)c1)c1ccc(=O)[nH]n1,148,–,–,–,–,104,·
Fc1ccc2nc(Nc3nc4cc5c(cc4s3)OCO5)sc2c1,119,–,–,–,–,80,19
CC1(C(=O)Nc2ccc3c(c2)OCCO3)CN(S(C)(=O)=O)CC(=O)N1CCc1ccccc1F (stereo not given),·,·,·,·,–,·,·
O=C(NNC(=O)c1ccccc1-n1cccc1)c1ccccc1,81,–,–,–,–,93,12
Cc1cc(/C=N/NC(=O)c2cccs2)c(C)n1-c1cnccn1,109.8,–,–,–,–,117.8,21.3
SMILES,AHR act,FXN GAA850 act,MC4R ag barr,MC4R antag cAMP,m5-HT2A agonist,AHR act cf,PXR counter
CSCCC(NC(=O)c1ccccc1)C(=O)Nc1ccc(NC(C)=O)cc1 (stereo not given),–,·,·,·,·,·,·
O=c1c(-c2ccc(Cl)cc2)cnc2n1CCS2,116,–,–,–,–,131,53
C[C@H]1C=C(C(=O)O)O[C@@H](OCc2ccc(CO)cc2)C1,–,–,–,–,–,·,·
CCC1=[N+](CC(=O)c2ccc(C)cc2)CCn2cccc21,–,–,–,–,–,·,·
Fc1ccc2nc(Nc3nc4cc5c(cc4s3)OCCO5)sc2c1,103,–,–,–,–,52,–
COc1ccc(C(=O)O/N=C(\N)c2ccccc2)c(OC)c1,96.9,–,–,–,–,56.4,–
COc1ccc(NC(=O)c2ccc(C)cc2)c(OC)c1,120,–,–,–,–,96,·
CC(=O)N1CCn2c3c(c4cc(C)ccc42)CCCC31 (stereo not given),–,–,–,–,–,·,·
O=C(Nc1ccccc1)c1cnc(-c2ccccc2)nc1-c1ccccc1,90,–,–,–,–,93,47
COc1cc2c(cc1NC(=O)CSc1ccccc1)oc1ccccc12,–,–,–,–,–,·,·
CCN(CC)S(=O)(=O)c1cc(NC(=O)CN2C(=O)NC(C)(c3ccccc3)C2=O)ccc1C (stereo not given),–,–,–,–,–,·,·
Cc1cccc(C(=O)N=c2sccn2C)c1[N+](=O)[O-],99.0,–,–,–,–,81.6,141.8
Cc1cc(C)n(-c2nc3c(c(=O)[nH]c(=O)n3C)n2CC(O)c2ccccc2)n1 (stereo not given),80.3,–,–,–,–,77.6,45.2
CN(CC(=O)NCCc1ccc(F)cc1)Cc1ccc(Br)cc1,–,–,–,–,–,·,·
CCOc1ccc2ccccc2c1/C=N/NC(=O)c1cc(C)[nH]n1,–,–,–,–,–,·,·
O=C(Nc1nccs1)c1sc2cc(Cl)ccc2c1Cl,80,–,10,–,–,110,18
CCN(C[C@H]1N[C@@](CC)(C(=O)OC)[C@H]2C(=O)N(Cc3ccccc3)C(=O)[C@@H]12)S(=O)(=O)c1ccc(-c2ccccc2)cc1,–,–,–,–,–,·,·
O=C(Nc1cccnc1)c1cc(-c2cc(Cl)ccc2O)n[nH]1,–,–,–,–,–,·,·
NS(=O)(=O)c1ccc(NC(=S)NC(=O)c2cccs2)cc1,–,–,–,–,–,·,·
CC(=O)NC(=S)Nc1ccc(NC(=O)c2cccs2)cc1,–,–,–,–,–,·,·
Cc1c(/C=N\NC(=O)C2COc3ccc(C(C)(C)C)cc3O2)c2ccccc2n1C (stereo not given),79,–,–,–,–,–,66
Cc1cc(C)n(-c2nc3c(c(=O)[nH]c(=O)n3C)n2CCc2ccccc2)n1,132.7,–,–,–,–,84.3,67.4
Cc1cc(C)nc(Nc2n[nH]c(-c3ccccc3C)n2)n1,87,–,–,–,–,131,45
C=CCNC(=S)N/N=C/c1cn(C)c2ccccc12,95.4,–,–,–,–,74.5,166.7
C(=N\Nc1nc2ccccc2[nH]1)/c1ccncc1,108,–,–,–,–,114,11
SMILES,AHR act,FXN GAA850 act,MC4R ag barr,MC4R antag cAMP,m5-HT2A agonist,AHR act cf,PXR counter
Nc1c(C(=O)N2CCCCC2)sc2nc3c(cc12)CCCC3,–,–,–,–,–,·,·
O=C(Nc1ccc2c(c1)OCO2)C(=O)c1c[nH]c2ccccc12,84,–,–,–,–,70,38
CCn1c(CNc2ccc(Cl)cc2)nnc1SCC#N,120,–,–,–,–,100,48
N#Cc1c(-c2ccccc2)cc2nc3ccccc3n2c1N,85.1,–,–,–,–,88.4,31.1
CC(C)C[C@H]1CNC(=O)C(=O)N1CC1CCN(CC2CCC(C)CC2)CC1 (stereo not given in full),·,·,·,·,–,·,·
CCCCn1nnnc1C1(C)CCC(=O)N1Cc1ccc(OC)cc1 (stereo not given),·,·,·,·,–,·,·
